This note sets out measurements from ChEMBL document CHEMBL4706591, “Diphenyl triazine hybrids inhibit α-synuclein fibrillogenesis: Design, synthesis and in vitro efficacy studies” (Eur J Med Chem, 2020).

Calls of active or inactive are those of the source. The calls are words filed in the database; no cut-off is given here.

Data set [1] addresses Alpha-synuclein (Homo sapiens) (UniProt P37840). Description: Inhibition of recombinant alpha-synuclein (unknown origin) aggregation expressed in Escherichia coli BL21 (DE3) cells assessed as reduction in fluorescent labeled aggregates at 20 uM incubated for >=66 hrs by ThT dye based inverted fluorescence microscopic analysis. The following applies: time hrs >=66. The essentials:
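After the ThT kinetic run (about 66 h), 10 µL of control or compound-incubated α-syn mixed with 20 µM ThT was placed on a glass slide under a coverslip. Imaged on an inverted fluorescence microscope, FITC filter, 100× oil objective, with constant laser power and intensity.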

For data set [2] the target is unchanged. Description: Inhibition of recombinant alpha-synuclein (unknown origin) aggregation expressed in Escherichia coli BL21 (DE3) cells assessed as lag time at 1:1 compound-protein molar ratio measured for every 30 mins in presence of ThT by spectrofluorometry (reference value: 15.1 +/- 0.9 hrs). The essentials: (§1)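 Recombinant α-syn from E. coli BL21(DE3), extracted by osmotic shock, purified on DEAE-Sepharose with 50–500 mM NaCl gradient. Run at 37 °C; Ex 440/Em 485 nm read every 30 min after 30 s orbital shaking, until plateau. Four wells each. Each well fitted to a sigmoid giving t1/2, kapp = 1/τ, and tlag from lag/elongation intercept, then averaged; Student's t-test.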

The target is the same in data set [3]. As to the kind of experiment: Disruption of recombinant preformed alpha-synuclein (unknown origin) aggregation expressed in Escherichia coli BL21 (DE3) at 20 uM incubated for 5 days by ThT dye based inverted fluorescence microscopic analysis. The note with it: time 5.0 day. The method in brief:
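Preformed α-syn aggregates incubated with compound at 1:1 molar ratio at 37 °C for 5 days, without ThT, in a sealed plate, one well each. Samples then stained with ThT and imaged on an inverted fluorescence microscope through a FITC filter with constant imaging parameters.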

Data set [4] has the same target. Description: Inhibition of recombinant alpha-synuclein (unknown origin) aggregation expressed in Escherichia coli BL21 (DE3) cells assessed as elongation phase time at 1:1 compound-protein molar ratio measured for every 30 mins in presence of ThT by spectrofluorometry (reference value: 31.2 +/- 0.6 hrs). The note with it: dose 70.0 µM. The method in brief: as §1

Data set [5] relates to MEF. Description: Cytotoxicity against mouse MEF cells at 10 uM incubated for 24 hrs by MTT assay. The class given is cell-based. The essentials:
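MEF cells grown in DMEM with 10% FBS and 1% penicillin-streptomycin to about 80% confluency. Cells trypsinized, plated, and left 24 h at 37 °C in humidified CO2. Compound added at 10 µM in triplicate with DMSO vehicle control, 24 h. MTT 0.5 mg/mL for 4 h in dark, formazan dissolved in DMSO, absorbance read at 570 nm. Mean ± SEM of three independent replicates.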
Background: Tetrazolium dyes change colour on reduction, which living cells bring about.

Data set [6] in a line: Solubility of the compound in sodium phosphate buffer at pH 7.4. It counts as physicochemical.
Data set [7] deals with Alpha-synuclein (Homo sapiens) (UniProt P37840). Description: Inhibition of recombinant alpha-synuclein (unknown origin) aggregation expressed in Escherichia coli BL21 (DE3) cells assessed as apparent elongation rate constant at 1:1 compound-protein molar ratio measured for every 30 mins in presence of ThT by spectrofluorometry (reference value: 108.7 +/- 1.8 10^-3/hr). The essentials:
as §1

The target is the same in data set [8]. Description: Inhibition of recombinant alpha-synuclein (unknown origin) aggregation expressed in Escherichia coli BL21 (DE3) cells at 1:1 compound-protein molar ratio measured for every 30 mins in presence of ThT by spectrofluorometry. The essentials:
as §1

A short description of data set [9]: Aggregation property of the compound assessed as change in ThT fluorescence in presence of Thioflavin T. The following applies: 336 h; time 2 weeks. The class given is physicochemical. The method in brief:
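Compound alone incubated with ThT without α-syn for over 2 weeks; ThT fluorescence monitored to exclude self-aggregation interference.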

For data set [10], the target named is Alpha-synuclein (Homo sapiens) (UniProt P37840). As to the kind of experiment: Inhibition of recombinant alpha-synuclein (unknown origin) aggregation expressed in Escherichia coli BL21 (DE3) cells assessed as final plateau fluorescence at 1:1 compound-protein molar ratio measured for every 30 mins in presence of ThT by spectrofluorometry relative to control. The essentials:
as §1

Data set [11] concerns MEF. As to the kind of experiment: Cytotoxicity against mouse MEF cells at 10 uM incubated for 24 hrs in presence of aggregated alpha-synuclein by MTT assay. It counts as cell-based. The essentials:
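MEF cells cultured and plated as for the compound-only cytotoxicity assay. Cells treated in triplicate for 24 h with monomeric α-syn, aggregated α-syn, or α-syn aggregated in presence of compound at 1:1. Viability read by MTT (0.5 mg/mL, 4 h, 570 nm). Mean ± SEM, three replicates; Student's t-test, p<0.05.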

As a reminder, the inhibition is the share of the control response that was lost under treatment. Take `O=C(CSc1nnc(-c2ccccc2)c(-c2ccccc2)n1)N1CCN(c2ccnc3cc(Cl)ccc23)CC1`: the inhibition result in [1], in data set [3] and in data set [8] was “Active” in each case. Besides, in [2], the Tlag was 15.9 h. The T1/2 in [4] is 28.2 h. Besides, the Activity result in data set [5] is “Non-Toxic”; in [9], “Not Active”; in data set [11], “Toxic”. Also, the solubility result in [6] is “Insoluble”. In data set [7], the Kapp was 128 10^-3/hr. For the same compound, the inhibition in data set [10] is above 50%.
On to `O=C(CSc1nnc(-c2ccccc2)c(-c2ccccc2)n1)N1CCN(S(=O)(=O)c2ccc(Cl)cc2Cl)CC1`, for which the Tlag in data set [2] was determined as 13.9 h. The T1/2 in data set [4] is 30.4 h. Further, the solubility result in data set [6] is recorded as “Insoluble”. The Kapp in [7] was 122 10^-3/hr. The inhibition result in data set [8] was “Active”. Moreover, the Activity result in data set [9] is “Not Active”.
Take `CC(=O)Nc1ccc(S(=O)(=O)N2CCN(C(=O)CSc3nnc(-c4ccccc4)c(-c4ccccc4)n3)CC2)cc1F`: the inhibition result in data set [1], in data set [3] and in data set [8] was “Active” throughout. Further, the Tlag in data set [2] was 14.9 h. Also, the T1/2 in [4] is 28.1 h. Further, the Activity entry in data set [5] is on record as “Non-Toxic”; in data set [9], “Not Active”; in [11] it was “Toxic”. Also, the solubility entry in data set [6] is listed as “Insoluble”. Besides, the Kapp in [7] was 121 10^-3/hr. In [10], the inhibition was above 50%.
Turning to `O=C(CSc1nnc(-c2ccccc2)c(-c2ccccc2)n1)N1CCN(S(=O)(=O)c2ccc(Br)cc2)CC1`, the inhibition result in data set [1] and in data set [8] was “Active” throughout. In addition, the Tlag in data set [2] amounted to 14.4 h. For the same compound, the inhibition result in data set [3] is “inactive”. The T1/2 in [4] was 27 h. Besides, the Activity result is “Non-Toxic” in data set [5], “Not Active” in data set [9] and “Non-Toxic” in data set [11]. For the same compound, in data set [6], the solubility result is given as “Insoluble”. For the same compound, the Kapp in [7] was 120 10^-3/hr. The inhibition in [10] was below 40%.
For `O=C(CSc1nnc(-c2ccccc2)c(-c2ccccc2)n1)N1CCN(S(=O)(=O)c2ccccc2[N+](=O)[O-])CC1`, the Tlag in data set [2] amounted to 15.3 h. Also, the T1/2 in data set [4] came to 29.1 h. The solubility result in data set [6] is reported as “Insoluble”. In data set [7], the Kapp is 123 10^-3/hr. For the same compound, the inhibition entry in data set [8] was “Active”. In addition, the Activity entry in data set [9] is reported as “Not Active”. Moreover, the inhibition in data set [10] was below 40%.
In the case of `Cc1ccc(S(=O)(=O)N2CCN(C(=O)CSc3nnc(-c4ccccc4)c(-c4ccccc4)n3)CC2)cc1`, in data set [2], the Tlag stood at 14.1 h. In data set [4], the T1/2 came to 29.4 h. Besides, the solubility entry in [6] was “Insoluble”. Further, in [7], the Kapp was 118 10^-3/hr. The inhibition entry in data set [8] was “Active”. The Activity entry in data set [9] is recorded as “Not Active”. Also, in data set [10], the inhibition is below 40%.
As to `CC(=O)Nc1ccc(S(=O)(=O)N2CCN(C(=O)CSc3nnc(-c4ccccc4)c(-c4ccccc4)n3)CC2)cc1`, the inhibition result in [1], in data set [3] and in data set [8] was “Active” each time. Besides, in data set [2], the Tlag was found to be 14.6 h. Also, the T1/2 in [4] stood at 27.5 h. Besides, the Activity entry in [5] is given as “Non-Toxic”; in data set [9], “Not Active”; in [11], “Non-Toxic”. For the same compound, in data set [6], the solubility entry is on record as “Insoluble”. In addition, the Kapp in [7] is 86.6 10^-3/hr. Also, the inhibition in data set [10] is above 50%.
Regarding `O=C(CSc1nnc(-c2ccccc2)c(-c2ccccc2)n1)N1CCN(S(=O)(=O)c2ccc3ccccc3c2)CC1`, the Tlag in data set [2] was determined as 16.1 h. In data set [4], the T1/2 amounted to 30 h. For the same compound, the solubility result in data set [6] is given as “Insoluble”. Also, the Kapp in data set [7] is 116 10^-3/hr. The inhibition result in [8] is “Active”. In addition, in data set [9], the Activity entry is given as “Not Active”.
